What was measured:
[1] = molecular target: Collagenase 3 (Homo sapiens, UniProt P45452); assay: Inhibition of human recombinant MMP-13 using Mca-Lys-Pro-Leu-GlyLeu-Dpa-Ala-Arg-NH2 as substrate preincubated for 30 mins followed by substrate addition by fluorescence based analysis
[2] = molecular target: T1, Interstitial collagenase (Homo sapiens, UniProt P03956); assay: Inhibition of human recombinant MMP-1 incubated for 30 mins by fluorescence based analysis
T1 sequence (P03956 whole entry): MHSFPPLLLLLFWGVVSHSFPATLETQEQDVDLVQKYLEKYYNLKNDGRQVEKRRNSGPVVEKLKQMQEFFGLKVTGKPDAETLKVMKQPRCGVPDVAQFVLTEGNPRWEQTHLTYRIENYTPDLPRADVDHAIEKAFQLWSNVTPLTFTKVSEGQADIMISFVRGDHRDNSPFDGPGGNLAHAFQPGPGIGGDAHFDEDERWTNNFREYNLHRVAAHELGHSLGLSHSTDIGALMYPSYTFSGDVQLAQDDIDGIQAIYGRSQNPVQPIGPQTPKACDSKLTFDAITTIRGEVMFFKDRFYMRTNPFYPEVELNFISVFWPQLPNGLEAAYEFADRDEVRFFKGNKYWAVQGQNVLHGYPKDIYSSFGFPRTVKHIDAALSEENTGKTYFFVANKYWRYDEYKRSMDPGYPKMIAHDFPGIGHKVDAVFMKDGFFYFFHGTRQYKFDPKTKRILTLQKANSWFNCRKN

[3] = molecular target: 72 kDa type IV collagenase (Homo sapiens, UniProt P08253); assay: Inhibition of human recombinant MMP-2 incubated for 30 mins by fluorescence based analysis
Sequence of 72 kDa type IV collagenase (P08253 whole entry): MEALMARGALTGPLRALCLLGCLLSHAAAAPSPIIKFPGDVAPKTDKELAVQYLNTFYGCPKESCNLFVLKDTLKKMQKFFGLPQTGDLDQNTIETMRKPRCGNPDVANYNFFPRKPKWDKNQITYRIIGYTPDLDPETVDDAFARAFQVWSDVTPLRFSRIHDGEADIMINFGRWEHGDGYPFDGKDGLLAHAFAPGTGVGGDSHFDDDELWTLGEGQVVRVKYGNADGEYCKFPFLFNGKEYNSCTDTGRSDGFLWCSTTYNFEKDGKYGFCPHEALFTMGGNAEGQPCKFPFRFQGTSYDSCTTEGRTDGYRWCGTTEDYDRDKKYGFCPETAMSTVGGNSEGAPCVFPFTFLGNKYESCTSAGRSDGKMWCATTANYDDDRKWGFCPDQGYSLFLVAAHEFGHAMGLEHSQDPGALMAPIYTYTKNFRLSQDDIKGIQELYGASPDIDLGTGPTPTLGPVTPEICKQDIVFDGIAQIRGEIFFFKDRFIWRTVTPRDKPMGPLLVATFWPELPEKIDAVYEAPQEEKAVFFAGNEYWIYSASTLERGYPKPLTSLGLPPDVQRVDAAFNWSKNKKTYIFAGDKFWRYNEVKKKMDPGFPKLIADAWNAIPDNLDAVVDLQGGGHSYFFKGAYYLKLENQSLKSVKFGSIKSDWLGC

[4] = molecular target: Neutrophil collagenase (Homo sapiens, UniProt P22894); assay: Inhibition of human recombinant MMP-8 incubated for 30 mins by fluorescence based analysis
Sequence of Neutrophil collagenase (P22894 whole entry): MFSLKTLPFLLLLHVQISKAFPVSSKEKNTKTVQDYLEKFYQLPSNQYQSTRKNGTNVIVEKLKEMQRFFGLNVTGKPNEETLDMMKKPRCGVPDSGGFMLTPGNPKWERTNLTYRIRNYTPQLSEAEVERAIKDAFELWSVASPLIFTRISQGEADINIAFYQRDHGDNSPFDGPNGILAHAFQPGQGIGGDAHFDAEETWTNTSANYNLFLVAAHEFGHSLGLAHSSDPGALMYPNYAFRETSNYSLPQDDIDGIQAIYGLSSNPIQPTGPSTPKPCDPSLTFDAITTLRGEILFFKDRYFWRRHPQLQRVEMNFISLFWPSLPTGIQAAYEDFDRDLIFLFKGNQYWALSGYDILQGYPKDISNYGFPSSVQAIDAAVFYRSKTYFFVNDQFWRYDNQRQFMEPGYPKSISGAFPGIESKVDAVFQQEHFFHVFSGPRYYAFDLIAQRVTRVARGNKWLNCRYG

[5] = molecular target: Matrix metalloproteinase-9 (Homo sapiens, UniProt P14780); assay: Inhibition of human recombinant MMP-9 incubated for 30 mins by fluorescence based analysis
Sequence of Matrix metalloproteinase-9 (P14780 whole entry): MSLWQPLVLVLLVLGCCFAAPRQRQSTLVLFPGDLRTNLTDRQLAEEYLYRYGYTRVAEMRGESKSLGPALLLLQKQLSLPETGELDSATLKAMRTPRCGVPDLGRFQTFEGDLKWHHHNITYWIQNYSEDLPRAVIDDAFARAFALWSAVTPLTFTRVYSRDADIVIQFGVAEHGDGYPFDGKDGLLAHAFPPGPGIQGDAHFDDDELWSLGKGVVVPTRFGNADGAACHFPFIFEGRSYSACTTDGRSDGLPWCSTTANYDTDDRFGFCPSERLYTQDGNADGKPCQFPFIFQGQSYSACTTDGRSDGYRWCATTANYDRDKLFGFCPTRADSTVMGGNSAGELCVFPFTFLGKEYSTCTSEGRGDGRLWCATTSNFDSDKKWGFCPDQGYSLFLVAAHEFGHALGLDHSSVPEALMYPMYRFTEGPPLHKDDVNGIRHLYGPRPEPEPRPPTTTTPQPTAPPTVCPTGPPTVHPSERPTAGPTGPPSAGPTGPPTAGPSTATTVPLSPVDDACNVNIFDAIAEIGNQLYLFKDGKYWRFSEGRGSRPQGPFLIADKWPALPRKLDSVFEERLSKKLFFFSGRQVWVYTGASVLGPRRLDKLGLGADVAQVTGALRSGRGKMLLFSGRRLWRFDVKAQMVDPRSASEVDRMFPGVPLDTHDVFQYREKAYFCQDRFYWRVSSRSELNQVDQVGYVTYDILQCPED

[6] = molecular target: Stromelysin-2 (Homo sapiens, UniProt P09238); assay: Inhibition of human recombinant MMP-10 using […]-Pro-Lys-Pro-Val-Glu-Nval-Trp-Arg-Lys(Dnp)-NH2 as substrate preincubated for 30 mins followed by substrate addition by fluorescence based analysis
Sequence of Stromelysin-2 (P09238 whole entry): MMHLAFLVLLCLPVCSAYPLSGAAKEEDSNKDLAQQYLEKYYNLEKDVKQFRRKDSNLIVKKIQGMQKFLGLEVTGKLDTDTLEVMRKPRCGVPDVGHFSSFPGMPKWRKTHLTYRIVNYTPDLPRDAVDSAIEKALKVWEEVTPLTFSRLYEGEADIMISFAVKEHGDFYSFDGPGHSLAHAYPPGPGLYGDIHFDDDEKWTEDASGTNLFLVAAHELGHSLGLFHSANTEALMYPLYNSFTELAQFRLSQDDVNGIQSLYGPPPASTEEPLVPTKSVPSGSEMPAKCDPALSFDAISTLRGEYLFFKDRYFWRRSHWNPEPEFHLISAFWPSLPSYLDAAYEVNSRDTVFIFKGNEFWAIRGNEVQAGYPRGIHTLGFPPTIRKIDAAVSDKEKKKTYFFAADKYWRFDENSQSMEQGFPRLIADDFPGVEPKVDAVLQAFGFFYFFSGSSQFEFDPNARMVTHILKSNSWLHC

[7] = Stability of compound in 10% EtOH/saline assessed as compound degradation measured upto 75 mins by analytical radio-HPLC analysis; assay type: physicochemical; details: buffer, 1.25 h
Procedure, shortened: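 Radiotracer formulated in 10% EtOH/0.9% saline was held at room temperature up to 75 min. Samples were analysed by analytical radio-HPLC (C18, 0.1 M ammonium formate/ACN gradient, 1 mL·min⁻¹).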

[8] = Drug distribution in western atherogenic diet fed ApoE-/- mouse lung at […], iv administered as bolus injection measured for 30 mins by gamma counter analysis; assay type: ADME, organism-based; details: in vivo, 0.5 h
Procedure, shortened: (§1)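 Diet-fed male ApoE-/- mice (39 ± 5 g, n = 4-6) under 2% isoflurane received radiotracer (~7.5 MBq, 100-200 µL) IV by tail-vein bolus over 30 s. After 30 min, blood was taken by cardiac puncture, then PBS/formalin perfusion and organ dissection. Uptake is decay-corrected %ID normalized to tissue mass (%ID/g).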

[9] = Drug distribution in western atherogenic diet fed ApoE-/- mouse spleen at […], iv administered as bolus injection measured for 30 mins by gamma counter analysis; assay type: ADME, organism-based; details: in vivo, 0.5 h; procedure, shortened: as §1
[10] = Drug distribution in western atherogenic diet fed ApoE-/- mouse myocardium assessed as myocardial retention at […], iv administered as bolus injection measured for 60 mins by PET analysis; assay type: ADME, organism-based; details: in vivo, 1 h
Procedure, shortened: (§2)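 A 10 min transmission scan preceded tail-vein IV bolus of radiotracer (~7.5 MBq, over 30 s) in diet-fed ApoE-/- mice. Dynamic whole-body PET ran for 60 min (4×15 s, 4×1 min, 11×5 min frames), corrected for attenuation and scatter, 3D-OSEM/MAP reconstruction. Volumetric organ ROIs gave %ID·cc⁻¹ time-activity curves; n = 2 per group.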

[11] = Tmax in western atherogenic diet fed ApoE-/- mouse blood at […], iv administered as bolus injection measured for 60 mins by PET analysis; assay type: ADME, organism-based; details: in vivo, 1 h; procedure, shortened: as §2
[12] = Drug distribution in western atherogenic diet fed ApoE-/- mouse fat tissue at […], iv administered as bolus injection measured for 30 mins by gamma counter analysis; assay type: ADME, organism-based, Adipose tissue; details: in vivo, 0.5 h; procedure, shortened: as §1
[13] = Drug distribution in western atherogenic diet fed ApoE-/- mouse liver at […], iv administered as bolus injection measured for 60 mins by PET analysis; assay type: ADME, organism-based; details: in vivo, 1 h; procedure, shortened: as §2
[14] = Drug distribution in western atherogenic diet fed ApoE-/- mouse aortic plaques at […], iv administered as bolus injection measured for 30 mins by Oil Red O staining based autoradiography; assay type: ADME, organism-based, Aorta; details: in vivo, 0.5 h
Procedure, shortened: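 Male ApoE-/- mice were fed a western atherogenic diet from 8 weeks of age for 13-16 weeks. Radiotracer (~7.5 MBq) was given IV by tail-vein bolus over 30 s. Blocking: unlabelled tracer analogue (2.5 mg/kg; DMA/propylene glycol/PEG400/water) or WAY170523 (7.5 mg/kg; DMSO/PEG400/water), both IV 15 min before. At 30 min, perfused aortae were exposed to a phosphor screen for 10 half-lives (%ID·mm⁻²), with ORO staining.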

[15] = Drug distribution in western atherogenic diet fed ApoE-/- mouse kidney at […], iv administered as bolus injection measured for 60 mins by PET analysis; assay type: ADME, organism-based; details: in vivo, 1 h; procedure, shortened: as §2
[16] = Drug distribution in western atherogenic diet fed ApoE-/- mouse intestine at […], iv administered as bolus injection measured for 30 mins by gamma counter analysis; assay type: ADME, organism-based; details: in vivo, 0.5 h; procedure, shortened: as §1
[17] = Drug distribution in western atherogenic diet fed ApoE-/- mouse urinary bladder at […], iv administered as bolus injection measured for 60 mins by PET analysis; assay type: ADME, organism-based; details: in vivo, 1 h; procedure, shortened: as §2
[18] = Drug distribution in western atherogenic diet fed ApoE-/- mouse blood assessed as compound remaining at […], iv administered as bolus injection measured for 30 mins by gamma counter analysis; assay type: ADME, organism-based; details: in vivo, 0.5 h; procedure, shortened: as §1
[19] = Drug distribution in western atherogenic diet fed ApoE-/- mouse brain at […], iv administered as bolus injection measured for 30 mins by gamma counter analysis; assay type: ADME, organism-based; details: in vivo, 0.5 h; procedure, shortened: as §1
[20] = Stability in western atherogenic diet fed ApoE-/- mouse plasma assessed as intact compound level at ~75 MBq, iv administered as bolus injection and measured after 30 mins by gamma counter analysis; assay type: ADME, organism-based; details: read-out: Stability
Procedure, shortened: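 Blood was drawn by cardiac puncture into K₂EDTA tubes 30 min after IV radiotracer in diet-fed ApoE-/- mice. Optional IV pretreatment 15 min before: unlabelled analogue 2.5 mg/kg or WAY170523 7.5 mg/kg. Pooled protein-free plasma was spiked with standard and run on radio-HPLC (C18, ammonium formate/ACN). Fractions were collected each minute and gamma-counted to give the parent fraction.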

[21] = Drug distribution in western atherogenic diet fed ApoE-/- mouse intestine at […], iv administered as bolus injection measured for 60 mins by PET analysis; assay type: ADME, organism-based; details: in vivo, 1 h; procedure, shortened: as §2
[22] = Drug distribution in western atherogenic diet fed ApoE-/- mouse kidney at […], iv administered as bolus injection measured for 30 mins by gamma counter analysis; assay type: ADME, organism-based; details: in vivo, 0.5 h; procedure, shortened: as §1
[23] = Drug distribution in western atherogenic diet fed ApoE-/- mouse muscle tissue at […], iv administered as bolus injection measured for 30 mins by gamma counter analysis; assay type: ADME, organism-based; details: in vivo, 0.5 h; procedure, shortened: as §1
[24] = Drug distribution in western atherogenic diet fed ApoE-/- mouse stomach at […], iv administered as bolus injection measured for 30 mins by gamma counter analysis; assay type: ADME, organism-based; details: in vivo, 0.5 h; procedure, shortened: as §1
[25] = Drug distribution in western atherogenic diet fed ApoE-/- mouse myocardium assessed as compound remaining at […], iv administered as bolus injection measured for 30 mins by gamma counter analysis; assay type: ADME, organism-based; details: in vivo, 0.5 h; procedure, shortened: as §1
[26] = Drug distribution in western atherogenic diet fed ApoE-/- mouse bone at […], iv administered as bolus injection measured for 30 mins by gamma counter analysis; assay type: ADME, organism-based, Bone element; details: in vivo, 0.5 h; procedure, shortened: as §1
[27] = Drug distribution in western atherogenic diet fed ApoE-/- mouse pancreas at […], iv administered as bolus injection measured for 30 mins by gamma counter analysis; assay type: ADME, organism-based; details: in vivo, 0.5 h; procedure, shortened: as §1
[28] = Drug distribution in western atherogenic diet fed ApoE-/- mouse liver at […], iv administered as bolus injection measured for 30 mins by gamma counter analysis; assay type: ADME, organism-based; details: in vivo, 0.5 h; procedure, shortened: as §1
[29] = Octanol/PBS distribution coefficient, logD of compound at pH 7.4 incubated for 10 mins under shaking condition by gamma counter analysis; assay type: physicochemical
Procedure, shortened: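 Radiotracer partitioning between 1-octanol and 1× PBS at pH 7.4. Mean ± standard error of two independent experiments, each in quadruplicate.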

`O=C(NCc1cccc(O)c1)c1nc2ccc(F)c(F)c2c(=O)[nH]1` gave an IC50 [1] of 149 nM.
With `COc1ccc(CNC(=O)c2nc3ccc(F)c(OCCc4ccc(C(=O)O)cc4)c3c(=O)[nH]2)cc1` the IC50 [2] was > 10000 nM, the IC50 [3] was > 10000 nM and the IC50 [4] was 1400 nM. For the same molecule, the IC50 [1] was 2.9 nM, the IC50 [5] was > 10000 nM and the IC50 [6] was 2700 nM.
With `[11CH3]Oc1cccc(CNC(=O)c2nc3ccc(F)c(OCCc4ccc(C(=O)O)cc4)c3c(=O)[nH]2)c1` the Stability [7] was “Stable”, the Drug uptake [8] was ~ 2 % ID/g and the Drug uptake [9] was 2.11 % ID/g. For the same molecule, the Drug uptake [10] was < 0.5 %ID/cc, the Tmax [11] was 37.5 s and the Drug uptake [12] was ~ 2 % ID/g. For the same molecule, the Drug uptake [13] was 25.29 %ID/cc, the Drug uptake [14] was 52.97 %ID.m^-2 and the Drug uptake [15] was 21.01 %ID/cc. For the same molecule, the Drug uptake [16] was 53.05 % ID/g, the Drug uptake [17] was “Not Active” and the Drug uptake [18] was 0.49 % ID/g. For the same molecule, the Drug uptake [19] was ~ 2 % ID/g, the remaining at 0.5 h [20] was 86% and the Drug uptake [21] was “Active”. For the same molecule, the Drug uptake [22] was 30.95 % ID/g, the Drug uptake [23] was ~ 2 % ID/g and the Drug uptake [24] was ~ 2 % ID/g. The Drug uptake [25] was ~ 1 % ID/g, the Drug uptake [26] was ~ 2 % ID/g and the Drug uptake [27] was ~ 2 % ID/g. It also gave a Drug uptake [28] of 7.29 % ID/g and a logD at 10 min [29] of 1.16.
Work on `Cc1cc(CNC(=O)c2nc3ccc(F)c(F)c3c(=O)[nH]2)ccc1F` yielded an IC50 [1] of 106 nM.
For `COc1ccc(CNC(=O)c2nc3ccc(F)c(OCCF)c3c(=O)[nH]2)cc1`, the IC50 [1] was 127 nM.
For `Cc1cc(CNC(=O)c2nc3ccc(F)c(OCCc4ccc(C(=O)O)cc4)c3c(=O)[nH]2)ccc1F`, the IC50 [2] was > 10000 nM, the IC50 [3] was > 10000 nM and the IC50 [4] was 1700 nM. For the same molecule, the IC50 [1] was 1.2 nM, the IC50 [5] was > 10000 nM and the IC50 [6] was 2500 nM.
With `Cc1cc(CNC(=O)c2cc(C(=O)NCc3ccc(OCCF)cc3)ncn2)ccc1F` the IC50 [1] was 52 nM.
With `COc1cccc(CNC(=O)c2nc3ccc(F)c(OCCc4ccc(C(=O)O)cc4)c3c(=O)[nH]2)c1` the IC50 [2] was > 10000 nM, the IC50 [3] was > 10000 nM and the IC50 [4] was 2400 nM. The IC50 [1] was 1.3 nM, the IC50 [5] was > 10000 nM and the IC50 [6] was 3200 nM.
With `Cc1cc(CNC(=O)c2cc(C(=O)NCc3ccc(OCC[18F])cc3)ncn2)ccc1F` the Drug uptake [10] was ~ 5 %ID/cc and the Drug uptake [13] was ~ 12 %ID/cc.

From ChEMBL document CHEMBL5338774, “Quinazoline-2-Carboxamides as Selective PET Radiotracers for Matrix Metalloproteinase-13 Imaging in Atherosclerosis” (J Med Chem, 2023)
